From ChEMBL document CHEMBL1140321, “Synthesis and biological evaluation of acyclic 3-[(2-hydroxyethoxy)methyl] analogues of antiviral furo- and pyrrolo[2,3-d]pyrimidine nucleosides” (J Med Chem, 2005) come the findings set out here.

Bounds are passed on as bounds.

Test [1] concerns HEL. Nature of the test: Concentration required to inhibit herpes simplex virus type 2 induced cytopathogenicity in HEL cells by 50%. Particulars: Homo sapiens. Type of test: functional, cell-based.
The test system of test [2] is HEL. Nature of the test: Concentration required to inhibit vesicular stomatitis virus induced cytopathogenicity in HEL cells by 50%. Particulars: Homo sapiens. It counts as functional, cell-based.
Test [3] concerns HEL. Nature of the test: Concentration required to inhibit cell proliferation in HEL cells by 50%. It counts as functional. The conditions noted are these: Homo sapiens.
In test [4] the test system is HEL. Nature of the test: Concentration required to inhibit human cytomegalovirus strain AD169 induced cytopathogenicity in HEL cells by 50%. Type of test: functional, cell-based.
Test [5] has as its system CCRF-CEM. Nature of the test: Concentration required to inhibit human immunodeficiency virus-2 (strain ROD) induced cytopathogenicity in CEM cells by 50%. Type of test: functional, cell-based. The method, boiled down: (§1)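 Human CEM cells (~3 × 10^5 cells/cm³) were infected with 100 CCID50/mL of HIV-1(IIIB) or HIV-2(ROD) and seeded into wells with compound dilutions. After 4 days at 37 °C, HIV-induced giant-cell formation was examined microscopically and EC50 was taken as the concentration giving 50% inhibition.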
On the technique in general: Damage to the host cells serves as the signal in cytopathic effect assays.

Test [6] has as its system HEL. Nature of the test: Concentration required to inhibit human cytomegalovirus strain Davis induced cytopathogenicity in HEL cells by 50%. It counts as functional, cell-based.
Test [7] concerns HEL. Nature of the test: Concentration required to inhibit vaccinia virus induced cytopathogenicity in HEL cells by 50%. It counts as functional, cell-based. The conditions noted are these: Homo sapiens.
Test [8] deals with HEL. Nature of the test: Concentration required to inhibit Varicella-Zoster virus (strain OKA) induced cytopathogenicity in HEL cells by 50%. It counts as functional, cell-based. The conditions noted are these: Homo sapiens.
Test [9] deals with CCRF-CEM. Nature of the test: Concentration required to inhibit human immunodeficiency virus-1 (strain IIIb) induced cytopathogenicity in CEM cells by 50%. Type of test: functional, cell-based. The method, boiled down: as §1
The test system of test [10] is HEL. Nature of the test: Concentration required to inhibit herpes simplex virus type 1 induced cytopathogenicity in HEL cells by 50%. The conditions noted are these: Homo sapiens. Type of test: functional, cell-based.
The test system of test [11] is HEL. Nature of the test: Concentration required to inhibit Varicella-Zoster virus (strain 07/1) induced cytopathogenicity in HEL cells by 50%. Type of test: functional, cell-based. The conditions noted are these: Homo sapiens.
Test [12] relates to HEL. Nature of the test: Concentration required to cause a microscopically visible alteration of cell morphology in HEL cells. It counts as functional. Particulars: Homo sapiens.

Regarding `CCCCCCCCc1cc2cn(COCCO)c(=O)nc2o1`, the EC50 was above 16 µM in the test on HEL [1]; above 16 µM with HEL [2]; 31 µM in the test with HEL [4]; above 50 µM in the test on CCRF-CEM [5]; 10 µM in the test with HEL [6]; above 16 µM in the test on HEL [7]. Besides, the EC50 is 11 µM in the test with HEL [8], above 50 µM in the test on CCRF-CEM [9], above 16 µM in the test on HEL [10] and above 16 µM in the test with HEL [11]. The CC50 in the test on HEL [3] was above 200 µM. The MCC with HEL [12] was at least 80 µM.

Regarding `CCCCCCCCCCc1cc2cn(COCCO)c(=O)nc2o1`, the EC50 in the test with HEL [1] was above 16 µM; in the test with HEL [2], above 16 µM; in the test with HEL [4], above 400 µM; in the test on CCRF-CEM [5], above 250 µM; in the test on HEL [6] it was above 80 µM; with HEL [7], above 16 µM. The EC50 was above 80 µM with HEL [8], above 250 µM with CCRF-CEM [9], above 16 µM in the test on HEL [10] and above 80 µM in the test with HEL [11]. The molecule further displayed a CC50 in the test on HEL [3] above 200 µM. In addition, the MCC in the test on HEL [12] turned out to be 400 µM.

For the molecule `CCCCCCCCCc1cc2cn(COCCO)c(=O)nc2o1`, the EC50 in the test on HEL [1] was above 200 µM; in the test with HEL [2], above 200 µM; with HEL [4], above 400 µM; in the test on CCRF-CEM [5], above 250 µM; in the test on HEL [6], above 400 µM; with HEL [7] it was above 200 µM. Moreover, the EC50 is 41 µM in the test on HEL [8], above 250 µM in the test on CCRF-CEM [9], above 200 µM in the test with HEL [10] and 10 µM in the test with HEL [11]. In the test on HEL [3], this molecule showed a CC50 of at least 100 µM. Besides, in the test on HEL [12], the MCC is at least 16 µM.

Turning to `OCCOCn1cc2ccnc-2nc1O`, the EC50 is above 400 µM in the test on HEL [1]; above 400 µM with HEL [2]; above 400 µM in the test with HEL [4]; above 250 µM with CCRF-CEM [5]; above 400 µM with HEL [6]; above 400 µM in the test on HEL [7]. The EC50 is above 400 µM with HEL [8], above 250 µM in the test on CCRF-CEM [9], above 400 µM with HEL [10] and above 400 µM with HEL [11]. Further, the CC50 in the test on HEL [3] was above 200 µM. This molecule also had an MCC in the test on HEL [12] above 400 µM.

Turning to `CCCCCc1cc2cn(COCCO)c(O)nc-2n1`, the EC50 was above 400 µM with HEL [1]; above 400 µM in the test on HEL [2]; above 400 µM with HEL [4]; above 250 µM in the test with CCRF-CEM [5]; above 400 µM in the test with HEL [6]; above 400 µM in the test with HEL [7]. Besides, the EC50 with HEL [8] was above 400 µM; in the test on CCRF-CEM [9], above 250 µM; in the test with HEL [10] it was above 400 µM; in the test on HEL [11] it was above 400 µM. This molecule also returned a CC50 in the test on HEL [3] above 200 µM. The molecule further showed an MCC in the test with HEL [12] above 400 µM.

Consider `CCCCCc1cc2cn(COCCO)c(=O)nc2o1`, for which the EC50 in the test on HEL [1] was above 400 µM; in the test on HEL [2] it was above 400 µM; with HEL [4], above 400 µM; in the test with CCRF-CEM [5], above 250 µM; with HEL [6] it was above 400 µM; in the test on HEL [7], above 400 µM. Further, the EC50 was above 400 µM with HEL [8], above 50 µM in the test on CCRF-CEM [9], above 400 µM in the test with HEL [10] and above 400 µM in the test with HEL [11]. This molecule also returned a CC50 with HEL [3] above 200 µM. This molecule also registered an MCC in the test with HEL [12] above 400 µM.

As for `O=c1nc2occc2cn1COCCO`, the EC50 is above 400 µM in the test with HEL [1]; above 400 µM in the test on HEL [2]; above 400 µM in the test on HEL [4]; above 250 µM in the test on CCRF-CEM [5]; above 400 µM with HEL [6]; above 400 µM in the test on HEL [7]. In addition, the EC50 in the test with HEL [8] was above 100 µM; in the test on CCRF-CEM [9], above 250 µM; in the test with HEL [10], above 400 µM; in the test with HEL [11] it was above 400 µM. In the test on HEL [3], this molecule gave a CC50 above 200 µM. Further, the MCC in the test on HEL [12] is above 400 µM.

With `CCCCc1cc2cn(COCCO)c(=O)nc2o1`, the EC50 in the test on HEL [1] is above 400 µM; in the test with HEL [2] it was above 400 µM; in the test with HEL [4] it was above 400 µM; in the test with CCRF-CEM [5], above 250 µM; in the test on HEL [6], above 400 µM; in the test with HEL [7] it was above 400 µM. The EC50 in the test on HEL [8] was at least 100 µM; with CCRF-CEM [9], above 250 µM; in the test on HEL [10], above 400 µM; in the test with HEL [11] it was above 400 µM. In the test with HEL [3], this molecule registered a CC50 above 200 µM. The molecule further registered an MCC in the test on HEL [12] above 400 µM.

With `CCCCCCc1cc2cn(COCCO)c(O)nc-2n1`, the EC50 with HEL [1] is above 80 µM; in the test on HEL [2] it was above 80 µM; in the test with HEL [4], 400 µM; in the test with CCRF-CEM [5], above 50 µM; with HEL [6] it was 253 µM; with HEL [7], above 80 µM. The EC50 with HEL [8] was 206 µM; in the test on CCRF-CEM [9], above 50 µM; with HEL [10] it was above 80 µM; in the test on HEL [11] it was 151 µM. In the test with HEL [3], the CC50 was above 200 µM. In the test on HEL [12], the MCC was above 400 µM.

A word on the EC50: it is the midpoint of the concentration-response curve. The term CC50 denotes the concentration that lowers cell viability or growth by half. Read a high CC50 as lower toxicity to the cells.
